Source: PubChem
This is a sample that favours compounds with a hit; in the whole collection about 1.5% have one here.
CendR NRP1 mod: modulators of CendR peptide binding to NRP-1, primary screen, biochemical, fluorescence polarization, uHTS | AID 602438, 2012 | hit rate 0.85% among 360,000 | inhibition, % at 25 µM | FAM-RPARPAR peptide binding to NRP-1 | Neuropilin-1 (Homo sapiens), O14786;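 active = inhibition or corrected inhibition above about 18%, plus a signal ratio from 0.5 to 1.5, limit read from the data, passing the limit was not always enough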
core dimer inh: inhibitors of HCV core protein dimerization, primary screen, biochemical, TR-FRET, high-throughput. AID 1899, 2009. hit rate 0.33% among 300,000. TR-FRET GST/Flag-core106 dimerization, 1536-well. inhibition, % at 5 µM;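 active = inhibition above the mean of all tested compounds plus 3 SD, set per screening campaign, cut at about 45% in these data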
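Assay system: Tagged HCV core106 pair (GST and Flag) | Buffer or medium: KF-containing HEPES buffer, pH 7.45, DTT, CHAPS, BSA | Also added: Eu donor and XL665 acceptor anti-tag antibodies | Dosing: One concentration, 5 µM, in 0.5% DMSO | Timing: 4 h at 22.5 °C | Technique: TR-FRET 671 and 617 nm emission | Repeats: Singlicate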
FID counter: compounds displacing fluorescent DNA intercalator, primary screen, artefact control for HCV NS3 helicase inhibitor project, biochemical, FID fluorescence; inhibition, % at 7.9 µM; AID 1845, 2009; DNA fluorescent intercalator displacement; hit rate 0.17% among 290,000; in the data active = inhibition above about 37%;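 also: 0% = vehicle and 100% = reference compound; higher means more ethidium bromide displaced from hairpin DNA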
MEX-5 binding: MEX-5 zinc finger RNA-binding disruptors – biochemical, C. elegans, fluorescence polarization, MLPCN library, primary screen | AID 1832, 2009 | hit rate 0.38% among 300,000 | activity score (negative = inhibition of binding), % at 10 µM | MEX-5/FITC-TCR2 RNA binding; stronger effect = lower value | Zinc finger protein mex-5 (Caenorhabditis elegans), Q9XUB2;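 active = inhibition past about -25% in most replicates, and total fluorescence under double the plate's negative control median, limit read from the data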;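 also: 0% = DMSO and -100% = 5 µM competing unlabeled TCR2 RNA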
Target sequence (Q9XUB2 whole entry, looked up): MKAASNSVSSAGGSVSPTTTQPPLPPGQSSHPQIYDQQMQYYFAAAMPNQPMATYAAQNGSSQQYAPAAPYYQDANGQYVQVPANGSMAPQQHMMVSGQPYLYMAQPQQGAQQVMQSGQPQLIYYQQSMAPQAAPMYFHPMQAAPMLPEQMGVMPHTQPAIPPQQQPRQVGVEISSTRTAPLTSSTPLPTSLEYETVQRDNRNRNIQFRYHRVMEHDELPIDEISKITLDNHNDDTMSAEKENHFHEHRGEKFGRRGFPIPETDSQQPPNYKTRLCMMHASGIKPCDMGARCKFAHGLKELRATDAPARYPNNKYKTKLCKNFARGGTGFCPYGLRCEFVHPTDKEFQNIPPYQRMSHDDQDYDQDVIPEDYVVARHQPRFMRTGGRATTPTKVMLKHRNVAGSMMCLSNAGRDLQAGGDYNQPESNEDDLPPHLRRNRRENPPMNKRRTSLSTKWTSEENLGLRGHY
Numbers without * were called inactive; ? = inconclusive; . = no result shown.

SMILES	CendR NRP1 mod	core dimer inh	FID counter	MEX-5 binding
COc1ccc(C2c3ccc(O)cc3Oc3ncn(Cc4ccco4)c(=N)c32)cc1OC (stereo unspecified)	-39	4	-20	-29*
Cc1ccc2nc3c(cc(C(=O)NCCN4CCOCC4)c(=N)n3CCCN3CCOCC3)c(=O)n2c1	5	-4	79*	0
CC(C)n1nccc1NC(=O)COC(=O)c1ccc(NC(N)=O)cc1	24*	.	.	.
Cc1cccc(C)c1NC(=O)C1(C)CSCC(=O)N1Cc1cccs1 (stereo unspecified)	6	.	.	.
Nc1ccn(CC(=O)NCc2ccccc2)c(=O)n1	3	.	.	.
COc1cc(CN2C[C@@H](CO)O[C@@H](n3cnc4c(N5CCCC5)ncnc43)C2)cc(OC)c1OC	3	.	.	.
Cn1c(COc2ccc(F)cc2)nc2ccccc21	23*	4	-6	-1
CCCn1nnnc1SCC(=O)N1C(C)CCCC1C (stereo unspecified)	22*	0	-11	-1
O=S(=O)(/N=C(\c1ccccc1)N1CCOCC1)c1cccs1	27*	5	-3	0
Cc1oc2ccc(OCC(N)=O)cc2c1C(=O)OC(C)C	28*	-3	-23	1
Cc1ccccc1OCC(=O)OCC(=O)NCc1ccco1	-13	1	.	0
O=C(O)c1cc(Nc2cc(Cl)c3nonc3c2[N+](=O)[O-])ccc1O	25*	11	-4	-14
Fc1ccc(-c2cc(C(F)(F)F)nc(NCc3cccs3)n2)cc1	30*	-12	1	1
CCOC(=O)N1CCN(C(=O)c2ccc(CNS(=O)(=O)c3ccc(NC(C)=O)cc3)cc2)CC1	23*	-1	-21	0
COCCCn1c(=NC(=O)c2ccncc2)c(C#N)cc2c(=O)n3cccc(C)c3nc21	-10	6	-10	3
N#CC1=C(N)OC2=C(CC/C2=C\c2ccccc2)C1c1ccccc1 (stereo unspecified)	67	55*	-27	-6
CN1CCc2c(sc(NC(=O)c3ccc4ccccc4c3)c2C(N)=O)C1	-69	0	25	-92*
C/C=C\C=C\C(=O)N1CC2(CC(c3cccc(NC(=O)CC)c3)=NO2)C[C@H]1C(N)=O (stereo partly specified)	-3	48*	.	0
COc1ccccc1CNC(=O)Cc1ccc(C)cc1	43*	-3	-3	0
CCOC(=O)CC1=C(C(=O)OCC)C(c2ccc(C)o2)C(C#N)=C(N)O1 (stereo unspecified)	-4	5	-10	-19
Cc1ccc(Cl)c2c1=NC(=O)C=2c1[nH]c(=S)[nH]c1O	1	1	7	-45*
CCN(c1ccc(NC(=O)COC(=O)C2CCN(c3ccc(C(F)(F)F)cn3)CC2)cc1)C(C)C	-5	.	.	.
CC(C)Oc1ccc(CN2CCC2(C)C(=O)Nc2cccc(Oc3ccccc3)c2)cc1 (stereo unspecified)	1	.	.	.
CC(C)CC(COCc1ccc([N+](=O)[O-])cc1)N1CCN(C(=O)c2ccc(C(F)(F)F)cc2)CCC1=O (stereo unspecified)	23*	1	-44	0
C=CCn1cc(CN2CCC(C(=O)Nc3cccc(-c4cccc(Cl)c4)c3)CC2)c(C)n1	7	-7	41*	4
SMILES	CendR NRP1 mod	core dimer inh	FID counter	MEX-5 binding
COc1ccc(/C=N/NC(=O)c2nn(-c3ccccc3)c(=O)c3c(N)scc23)cc1	-12	43	1	3
COc1ccc(NC(=O)/C(C#N)=C\c2ccc(N3CCOCC3)o2)cc1	133	-33	-5	?
COC(=O)CCCC1=CC2=C(c3ccccc3)C(=O)C(C)(OC(=O)C3CCCC3)C(=O)C2=CN1C1CCCC1 (stereo unspecified)	30*	7	.	-1
Cc1cnc(C(=O)Oc2ccc(-c3ccccc3)cc2)cn1	19	-10	-28	1
O=C(N/N=C/c1oc(O)c2ccccc12)c1ccccc1O	-16	6	-1	-34*
O=S1(=O)N[C@@H](Cc2ccccc2)COc2cc(N3CCSCC3)ccc21	5	.	.	.
COc1cccc(CNC(=O)[C@@H]2CCCN2C(=O)[C@H]2CCCCN2C(=O)c2ccccc2)c1	10	.	.	.
COC(=O)C1N2C(=O)[C@@H](NC(=O)COc3ccccc3)[C@H]2SC1(C)C (stereo partly specified)	31*	-1	.	1
CC(C)(C)NC(=O)c1cnn2c1NC(c1ccc(F)cc1)CC2C(F)(F)F (stereo unspecified)	0	1	-6	2
O=C(Cn1c(NCCCCl)nc2ccccc21)c1ccccc1	31*	.	.	.
CCOC(=O)N1CCN(/C=C(\C#N)c2nc3ccccc3s2)CC1	-76	5	-17	-50*
COCCN=c1scc(-c2ccco2)n1/N=C/c1ccc(O)c(O)c1O	-43	54*	-16	.
CCCNC(=O)N(C)C[C@@H]1Oc2cc(C#CC(C)(C)O)ccc2S(=O)(=O)N([C@H](C)CO)C[C@H]1C	8	.	.	.
CCC(=O)N1CCC1(C)C(=O)Nc1ccc(OC)c(OC)c1 (stereo unspecified)	13	.	.	.
O=C(c1cc2ccccc2o1)N1CCN(S(=O)(=O)c2c(F)cccc2F)CC1	33*	.	.	.
O=C1CCCC2=C1C(c1ccc(O)c(O)c1)Nc1ccc3ccccc3c12 (stereo unspecified)	5	2	.	-5
Cc1ccc(N2CCN(C(=O)C(=O)c3ccc(F)c(F)c3)CC2)cc1	-5	.	.	.
CC(C(=O)NC(C)(C)C)n1c(-c2ccc3c(c2)OCO3)nc2ccccc21 (stereo unspecified)	-2	.	.	.
O=C(NCc1ccccc1)C(c1cccnc1)N(C(=O)c1ccccn1)c1ccccc1F (stereo unspecified)	26*	-10	-30	1
CCc1nnc2n1N=C(c1ccc(-c3cc(Cl)ccc3Cl)o1)CS2	-17	61*	-3	-2
CC1(C)OC(=O)C=C[C@]2(C)[C@H]3CC[C@@]4(C)[C@H](C(=O)O)OC(=O)[C@H]5O[C@]54[C@]3(C)C(=O)C[C@@H]12	22*	.	.	.
NC(=O)c1c(NC(=O)c2c(F)cccc2F)sc2c1CCN(Cc1ccccc1)C2	-33	-9	-1	-35*
Oc1ccc(C=Nc2ccc3ncccc3c2)c(O)c1	.	63*	-1	-1
CC1=C(C#N)C(=O)OC(C)(C)C1	-3	-15	-4	-47*
COc1ccccc1CC1CC(=O)N(c2ccc([N+](=O)[O-])cc2)C1=O (stereo unspecified)	-2	.	.	.
CCCCCCC1CC(CSC(=N)N)OC1=O (stereo unspecified)	-10	-7	3	0
